CHRM4 antagonist: CHRM4 antagonism in calcium assay; inhibition, % at 3 µM; hit rate 0.73% among 360,000; P08173; CHO-hM4 cells, ACh EC80, Fluo-8 calcium fluorescence;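 active = inhibition above its plate's cutoff, the mean inhibition of sample wells plus 3 SD, cut at about 27% in these data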;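 also: 0% = acetylcholine EC80 with DMSO and 100% = DMSO without agonist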
M5 PAM: potentiates acetylcholine response at human M5 receptor. P08912. CHO-K1 hM5, Fluo-8 calcium, ACh EC20 PAM; 0% = ACh EC20, 100% = ACh EC100. activation, % at 3 µM. hit rate 0.3% among 360,000;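 active = activation above the run cutoff, the mean activation of all test compounds plus 3 SD, cut at about 18% in these data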
Target sequence (P08912 whole entry, looked up): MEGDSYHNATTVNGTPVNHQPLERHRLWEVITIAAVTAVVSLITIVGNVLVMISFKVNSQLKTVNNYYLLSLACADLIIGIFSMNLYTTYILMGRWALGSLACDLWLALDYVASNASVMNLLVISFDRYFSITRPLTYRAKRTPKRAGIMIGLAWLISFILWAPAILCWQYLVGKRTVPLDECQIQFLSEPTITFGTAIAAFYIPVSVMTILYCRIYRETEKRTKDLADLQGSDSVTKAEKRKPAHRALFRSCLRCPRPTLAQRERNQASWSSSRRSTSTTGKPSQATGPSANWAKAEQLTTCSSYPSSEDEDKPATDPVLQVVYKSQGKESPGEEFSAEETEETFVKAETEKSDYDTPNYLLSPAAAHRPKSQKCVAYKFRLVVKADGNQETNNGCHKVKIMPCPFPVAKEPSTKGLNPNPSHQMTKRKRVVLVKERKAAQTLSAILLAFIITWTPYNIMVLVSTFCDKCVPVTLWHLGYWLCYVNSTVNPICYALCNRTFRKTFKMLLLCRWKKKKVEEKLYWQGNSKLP
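system = human M5 receptor in CHO-K1 cells | compound = one concentration, 3 µM final (nominal) | schedule = Post-acetylcholine fluorescence recording 140 s | signal = Fluo-8 calcium dye fluorescence, kinetic read | benchmarks = low control EC20 acetylcholine (0%), high control EC100 acetylcholine (100%) | repeats = singlicate, one well per test compound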
M4 PAM: CHRM4 positive allosteric modulation; P08173; CHO-K1 hM4/Gqi5, Fluo-8 calcium fluorescence, ACh EC20; 0% = ACh EC20, 100% = maximal ACh; activation, % at 3 µM; hit rate 0.4% among 360,000;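 active = activation above its plate's cutoff, the mean activation of sample wells plus 3 SD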
CHRM5 agonist: agonists of human muscarinic M5 receptor (CHRM5); hit rate 0.19% among 360,000; CHO-K1 hM5 cells, Fluo-8 calcium fluorescence; 0% DMSO wells, 100% maximal acetylcholine response; activation, % at 3 µM; P08912; AID 624037;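 active = activation above the run's mean over test compounds plus 3 SD, cut at about 23% in these data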;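 also: signal is peak over basal fluorescence ratio across the kinetic read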
M4 ag: agonists of human muscarinic M4 receptor (CHRM4) | P08173 | hit rate 0.14% among 360,000 | CHO-K1 hM4/Gqi5, Fluo-8 calcium fluorescence; vehicle 0%, full acetylcholine response 100% | activation, % at 3 µM;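 active = activation above the run mean over all test wells plus 3 SD, cut at about 32% in these data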;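 also: peak over basal fluorescence ratio per well then scaled between controls; 0% = DMSO wells and 100% = acetylcholine at EC100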
M5 antag: CHRM5 antagonism in calcium assay. P08912. CHO-hM5 cells, Fluo-8 calcium fluorescence, ACh EC80. inhibition, % at 3 µM. hit rate 0.59% among 360,000. AID 624040;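 active = inhibition above a per-plate cutoff, the mean of that plate's test compounds plus 3 SD, cut at about 27% in these data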;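 also: 0% = acetylcholine EC80 with DMSO and 100% = DMSO without agonist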
* marks the source's active call; other numbers are inactive results; ! = a repeat was not active. Compounds with a hit are over-represented: about 1.9% of the library has one in this group of screens.

SMILES	CHRM4 antagonist	M5 PAM	M4 PAM	CHRM5 agonist	M4 ag	M5 antag
COc1ccc(-c2cc(C(=O)N3CCN(c4ccccc4O)CC3)c3ccccc3n2)cc1OC	18.9	-15.1	-7.9	-2.8	15.1	27.5*
C=C(C)COc1ccc(-c2[nH]ncc2Oc2ccc(OC)cc2)c(O)c1	41.2*	-5.5	-31.7	-3.6	-0.6	6.9
COc1ccccc1OCC(=O)c1[nH]c(C)c(C(C)=O)c1C	16.5	-48.5	-13.3	1.6	15.9	11.7
O=C(c1ccc(CSc2nc3ccncc3[nH]2)cc1)N1CCN(c2cccc(Cl)c2)CC1	10.3	-19.4	-12.0	5.9	19.1	35.5*
CN1CCN(NC(=O)C23CC4CC(CC(C4)C2)C3)CC1	-8.5	8.6	7.5	-2.4	1.2	-10.1
C[C@@H]1CCCCO[C@H](CN(C)S(=O)(=O)c2cn(C)cn2)[C@@H](C)CN([C@H](C)CO)C(=O)c2cc(NC(=O)c3ccncc3)ccc2O1	-32.1	6.0	17.6*	1.2	-0.1	-16.1
O=C(COc1ccc2ccccc2c1Br)Nc1ccncc1	14.6	-16.8	-10.4	3.6	15.0	28.7*
CC(=O)N1CCc2cc(S(=O)(=O)NC(CC(C)C)C(=O)N3CCc4ccccc4C3)ccc21 (stereo not drawn)	29.1*	-2.7	32.4*	-5.1	1.5	1.4
CC1CNCCN1S(=O)(=O)c1cccc2cnccc12 (stereo not drawn)	-5.3	-19.1	-1.5	51.6*!	6.5	3.7
CCC(=O)N[C@@H]1CC[C@@H](CCNC(=O)Nc2ccc(F)cc2)O[C@@H]1CO	-7.4	1.0	0.9	0.9	2.3	-3.6
O=C(CCC(=O)N1CCN(c2ccc(Cl)c(Cl)c2)CC1)c1ccccc1	16.6	-14.9	-8.9	3.1	11.4	27.3*
CC1=NN(C(=O)CSCc2ccccc2)C(O)(c2ccc(Cl)cc2)C1 (stereo not drawn)	-3.4	4.1	3.8	-3.6	1.1	3.3
O=c1cc(-c2ccc(O)cc2)oc2ccc(O)cc12	11.8	0.9	42.5*	-2.9	0.2	11.7
O=C(NCc1ccccn1)Nc1ccc(Cl)cc1Cl	8.5	9.5	6.0	-2.9	-0.1	-12.5
CN1C(=O)S/C(=C\c2ccc(-n3cncn3)cc2)C1=O	-4.9	21.0*	4.1	3.7	1.6	-13.4
COc1ccc(C(=O)OCC(=O)NCCCc2ccccc2)c(OC)c1	11.5	-4.6	-4.4	-2.1	3.1	9.4
Cc1ccc(Nc2ncnc(N)n2)cc1	-7.4	-3.7	-4.2	-1.1	0.3	12.2
COC(=O)c1sc(NC(C)=O)c(C(=O)OC)c1C	-6.8	-1.8	20.6*	-7.9	3.2	-4.6
N#C/C(=C\c1ccc(Sc2nc3ccccc3[nH]2)o1)c1ccccc1	8.4	-12.9	-9.6	1.8	9.8	13.5
COC(c1ccccc1)c1nnc(CCC(=O)N2CCN(Cc3cccs3)CC2)o1 (stereo not drawn)	1.3	-1.8	-1.4	-3.3	1.9	3.9
CCN(C(=O)COC(=O)c1ccccc1NCCO)C1CCS(=O)(=O)C1 (stereo not drawn)	-0.1	1.2	-3.0	-4.7	0.3	6.0
N#C/C(=C/c1ccc(N2CCCCC2)o1)C(=O)Nc1ccc2ccccc2c1	84.4*	-20.9	-22.6	456.6*	181.3*	90.9*
Cc1c(CN2CCC(CO)(CCOc3ccccc3)CC2)[nH]c2c(Cl)cccc12	28.8*	3.0	-14.7	1.2	14.7	10.0
CCOc1ccccc1NC(=O)COC(=O)Cc1cccs1	99.5*	6.2	-15.5	-1.6	-2.7	-13.1
COc1ccc(-c2c(-c3ccc(O)cc3O)n[nH]c2C(F)(F)F)cc1	21.1	11.5	5.2	2.3	3.7	-11.6
SMILES	CHRM4 antagonist	M5 PAM	M4 PAM	CHRM5 agonist	M4 ag	M5 antag
Nc1ccccc1SC1CC(=O)N(c2ccc(Cl)c(Cl)c2)C1=O (stereo not drawn)	14.5	-14.6	-16.4	3.1	14.6	27.8*
CC(=O)N(Cc1cccs1)Cc1cc2cc(C)c(C)cc2nc1Cl	-3.1	-5.2	-4.6	2.2	4.9	4.2
OC(C#CCN1CCCCCC1)(c1ccccc1)c1cccnc1 (stereo not drawn)	82.1*	-32.1	-60.5	-18.4	12.8	55.3*
O=C1CC(SC(=NCc2ccc3c(c2)OCO3)Nc2ccccc2)C(=O)N1c1ccccc1 (stereo not drawn)	-19.0	14.1	24.5*	-0.4	1.2	-7.3
Cc1ccc(S(=O)(=O)N2c3ccccc3OCC2C(C)(C)C)cc1 (stereo not drawn)	-3.9	20.7*	-3.1	12.2	-0.8	-11.8
CCOC(=O)/C(=C\c1cccnc1)C(=O)c1cc(C(C)=O)c(Nc2ccccc2)s1	45.8*	0.9	-3.4	-4.5	5.4	10.1
CS(=O)(=O)N(CC(=O)Nc1ccccc1C(=O)NCc1ccccc1)c1ccc2c(c1)OCCO2	10.2	-9.4	-17.5	9.9	6.9	-6.1
O=C(O)CC1(CC(=O)Nc2cc(F)ccc2Cl)CCCCC1	-0.5	0.4	-7.8	-2.4	-0.1	4.1
O=C(NCCCN1CCOCC1)c1ccc(Sc2ccc(F)cc2)c([N+](=O)[O-])c1	0.8	-1.4	-8.9	-5.5	2.7	-7.0
CN1CCC(=NNC(=O)CN(c2ccccc2)S(=O)(=O)c2ccccc2)CC1	-7.0	-0.9	-1.3	-3.9	13.9	18.3
CCS(=O)(=O)c1ccc(O)c(NC(=O)CC2(CC(=O)O)CCCC2)c1	-9.8	19.2*	10.4	6.7	0.8	-14.7
Cc1cc2c(c(=O)n1Cc1ccco1)C(c1cccnc1)C(C#N)=C(N)O2 (stereo not drawn)	12.5	-5.8	29.9*	3.6	0.1	0.9
CCN(Cc1ccccc1)S(=O)(=O)c1c(C)[nH]c(C)c1C(=O)N1CCCC1	1.8	0.3	-1.9	-2.8	1.7	-8.8
CCn1nccc1C(=O)NC1=C(C#N)CCC1	11.7	1.2	-8.2	1.3	0.6	2.9
Cc1sc2ncnc(N3CCC(C(=O)Nc4ccc(Cl)c(Cl)c4)CC3)c2c1C	0.5	-4.9	22.6*	-1.4	3.5	19.2
Cc1c(NC(=O)CN2CCC(C(N)=O)CC2)cccc1[N+](=O)[O-]	3.2	21.2*	-1.7	2.8	1.8	-2.6

Source: PubChem BioAssay
